Test results published in ChEMBL document CHEMBL4190227, “Syntheses, toxicities and anti-inflammation of H2S-donors based on non-steroidal anti-inflammatory drugs” (Eur J Med Chem, 2017).
Activity calls are given as the source filed them. The calls are words filed in the database; no cut-off is given here.

Tests used:
[1] = Drug degradation in phosphate buffer assessed as H2S release by measuring test compound half life at 40 uM measured every 5 mins in presence of TECP by UV-Vis spectrometry; assay type: physicochemical
How it was run: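 Sulfide release at 37.5 °C: donor (40 mM THF stock) added to pH 7.4 phosphate buffer with 1.0 mM TECP; aliquots taken every 5 min into methylene blue cocktail (zinc acetate, N,N-dimethyl-1,4-phenylenediamine, FeCl3 in HCl), A670 read 15 min later; H2S from Na2S calibration curve; concentration vs time curve; four independent experiments.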

HepG2 = experiment: Cytotoxicity against human HepG2 cells assessed as reduction in cell survival after 24 hrs by MTT assay; assay type: cell-based; conditions: HepG2, 24 h
L02 = experiment: Cytotoxicity against human LO2 cells assessed as reduction in cell survival after 24 hrs by MTT assay; assay type: cell-based; conditions: L02, 24 h
[2] = (§1) Cytotoxicity against mouse RAW264.7 cells assessed as cell viability at 10 to 100 uM treated for 24 hrs post LPS induction by MTT assay; assay type: cell-based; conditions: RAW264.7 cells, read-out: Activity
How it was run: (§2)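 Macrophages in high-glucose DMEM + 10% heat-inactivated FBS, 2 mM glutamine, 37 °C, 5% CO2; exposed 24 h to 10, 50, 100 μM with or without LPS 1 μg/mL; MTT added 4 h, formazan dissolved in DMSO, A570, expressed as % of control; four independent experiments.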

[3] = biological target: T1, Nitric oxide synthase, inducible (Mus musculus) (UniProt P29477); experiment: Inhibition of iNOS in mouse RAW264.7 cells assessed as reduction in LPS-induced NO production administered for 24 hrs post LPS induction by Griess method; assay type: cell-based
T1 sequence (whole entry): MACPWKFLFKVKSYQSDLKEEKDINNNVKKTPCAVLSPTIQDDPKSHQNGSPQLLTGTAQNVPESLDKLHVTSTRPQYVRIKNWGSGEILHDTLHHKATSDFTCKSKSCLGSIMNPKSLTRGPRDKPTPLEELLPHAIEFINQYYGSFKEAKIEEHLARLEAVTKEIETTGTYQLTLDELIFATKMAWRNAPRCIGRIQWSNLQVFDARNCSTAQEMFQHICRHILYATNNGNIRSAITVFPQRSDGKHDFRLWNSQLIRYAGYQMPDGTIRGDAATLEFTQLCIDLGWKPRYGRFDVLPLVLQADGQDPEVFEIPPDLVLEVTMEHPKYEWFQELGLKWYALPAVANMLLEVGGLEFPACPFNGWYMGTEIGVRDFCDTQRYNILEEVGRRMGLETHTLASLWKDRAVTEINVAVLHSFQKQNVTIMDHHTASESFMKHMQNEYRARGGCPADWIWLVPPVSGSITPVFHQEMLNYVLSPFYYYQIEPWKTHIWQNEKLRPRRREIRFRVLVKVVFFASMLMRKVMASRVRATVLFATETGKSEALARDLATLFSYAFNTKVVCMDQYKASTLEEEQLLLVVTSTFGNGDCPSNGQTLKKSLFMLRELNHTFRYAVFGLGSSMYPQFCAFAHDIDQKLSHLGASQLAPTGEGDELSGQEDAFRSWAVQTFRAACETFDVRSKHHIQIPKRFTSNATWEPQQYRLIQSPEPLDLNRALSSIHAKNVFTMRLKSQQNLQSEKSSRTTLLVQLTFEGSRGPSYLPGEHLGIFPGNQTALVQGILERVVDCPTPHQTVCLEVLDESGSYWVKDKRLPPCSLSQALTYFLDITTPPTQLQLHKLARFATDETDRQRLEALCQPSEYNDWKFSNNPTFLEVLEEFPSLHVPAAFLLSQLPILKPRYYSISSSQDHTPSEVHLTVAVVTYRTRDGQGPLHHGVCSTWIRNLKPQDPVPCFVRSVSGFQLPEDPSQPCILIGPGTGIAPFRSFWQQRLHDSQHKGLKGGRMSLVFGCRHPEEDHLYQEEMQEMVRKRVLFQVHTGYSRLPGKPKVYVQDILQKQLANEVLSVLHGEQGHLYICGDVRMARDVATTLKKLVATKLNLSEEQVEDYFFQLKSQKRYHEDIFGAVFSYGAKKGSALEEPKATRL
How it was run: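 RAW264.7 cells stimulated with LPS 1 μg/mL for 4 h, then compound (10, 50, 100 μM) for 24 h; culture medium reacted with Griess reagents I and II, absorbance 570 nm; nitrite from sodium nitrite standard curve (0–100 μM in medium); four independent experiments, mean ± SD.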

RAW264.7 [4] = experiment: Antiinflammatory activity in mouse RAW264.7 cells assessed as LPS-induced TNFalpha levels at 100 uM incubated for 24 hrs post LPS induction by ELISA relative to control; assay type: functional
How it was run: (§3)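 LPS (1 μg/mL) for 4 h, then compound at 10, 50, 100 μM for 24 h; cells lysed in RIPA, spun 12,000×g 10 min, protein normalised by BCA to 0.1 mg/mL; target (TNF-α, HO-1, IL-10 or COX-2) quantified by sandwich ELISA kit with mouse-specific polyclonal antibodies; four independent experiments.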

RAW264.7 [5] = experiment: Antiinflammatory activity in mouse RAW264.7 cells assessed as reduction in LPS-induced TNFalpha levels incubated for 24 hrs post LPS induction by ELISA; assay type: functional, cell-based; how it was run: as §3
RAW264.7 [6] = experiment: Antiinflammatory activity in mouse RAW264.7 cells assessed as increase in LPS-induced IL10 levels at 10 to 100 uM incubated for 24 hrs post LPS induction by ELISA; assay type: functional, cell-based; how it was run: as §3
RAW264.7 [7] = experiment: Antiinflammatory activity in mouse RAW264.7 cells assessed as increase in IL10 levels at 10 to 100 uM measured after 24 hrs in absence of LPS by ELISA; assay type: functional, cell-based
How it was run: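 Macrophages exposed 24 h to 10, 50, 100 μM without LPS; lysates (RIPA, 12,000×g spin) normalised by BCA to 0.1 mg/mL protein; IL-10 measured by mouse-specific sandwich ELISA kit; four independent experiments, mean ± SD.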

RAW264.7 [8] = experiment: Antiinflammatory activity in mouse RAW264.7 cells assessed as increase in LPS-induced HO-1 expression incubated for 24 hrs post LPS induction by ELISA; assay type: functional, cell-based; how it was run: as §3
RAW264.7 [9] = experiment: Antiinflammatory activity in mouse RAW264.7 cells assessed as increase in LPS-induced HO-1 expression at 100 uM incubated for 24 hrs post LPS induction by ELISA relative to contol; assay type: functional; how it was run: as §3
RAW264.7 [10] = experiment: Inhibition of LPS-induced COX2 expression in mouse RAW264.7 cells at 100 uM incubated for 24 hrs post LPS induction by ELISA relative to control; assay type: functional; conditions: RAW264.7, 24 h, read-out: INH; how it was run: as §3
[11] = (§4) Cytotoxicity against mouse RAW264.7 cells assessed as cell viability at 10 to 100 uM treated for 24 hrs in absence of LPS by MTT assay; assay type: cell-based; conditions: RAW264.7 cells, read-out: Activity; how it was run: as §2
[12] = Drug degradation in phosphate buffer assessed as H2S release by measuring test compound half life at 40 uM measured every 5 mins in presence of L-cysteine by UV-Vis spectrometry; assay type: physicochemical
How it was run: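 Sulfide release at 37.5 °C: donor (40 mM THF stock) added to pH 7.4 phosphate buffer with 1.0 mM L-cysteine; aliquots taken every 5 min into zinc acetate/N,N-dimethyl-1,4-phenylenediamine/FeCl3 in HCl, A670 read 15 min later; H2S quantified against Na2S standard curve (5–150 μM); release curve plotted vs time; four independent experiments.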

RAW264.7 [13] = experiment: Inhibition of LPS-induced COX2 expression in mouse RAW264.7 cells at 10 to 100 uM incubated for 24 hrs post LPS induction by ELISA; assay type: functional, cell-based; how it was run: as §3
Danio rerio [14] = species: Danio rerio; experiment: Toxicity in AB zebrafish embryo assessed as reduction in hatching rate of embryos up to 5 uM measured at 48 hrs post fertilization by dissecting light microscopic analysis; assay type: organism-based; conditions: in vivo
How it was run: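 AB embryos exposed from 4 to 72 hpf to compound (0.5–20 μM) or DMF vehicle (1:1000), one embryo per well; hatch rate scored at 48 hpf; n=100 per group in three replicates; three independent experiments, mean ± SD.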

Danio rerio [15] = species: Danio rerio; experiment: Toxicity in AB zebrafish embryo assessed as rate of embryo malformation at 0.5 to 20 uM measured at 96 hrs post fertilization by stereoscopic dissecting light microscopic analysis relative to DMF; assay type: organism-based; conditions: in vivo
How it was run: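 AB embryos exposed from 4 hpf through 96 hpf to compound or DMF vehicle (1:1000); malformations scored at 96 hpf under stereoscopic dissecting microscope; 100 embryos per group in three replicates; three independent experiments, mean ± SD.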

RAW264.7 [16] = experiment: as §1; assay type: cell-based; conditions: raw264.7, 24 h, 100 µM; how it was run: as §2
RAW264.7 [17] = experiment: as §4; assay type: cell-based; conditions: raw264.7, 24 h, 100 µM; how it was run: as §2

| half-life at 40 µM [1] | Compound | IC50 (HepG2) | IC50 (L02) | also measured |
| --- | --- | --- | --- | --- |
| 14.4 min | NC(=S)c1ccc(OC(=O)c2ccc(Cl)cc2)cc1 | 1060 µM | > 800 µM |  |
| 3.1 min | COc1ccc2cc(C(C)C(=O)Oc3ccc(-c4cc(=S)ss4)cc3)ccc2c1 (stereo not drawn) | 1120 µM | 1040 µM |  |
| 3.3 min | CC(C(=O)Oc1ccc(C(N)=S)cc1)c1ccc(-c2ccccc2)c(F)c1 (stereo not drawn) | 1680 µM | > 800 µM |  |
| 13.4 min | COc1ccc2cc(C(C)C(=O)Oc3ccc(C(N)=S)cc3)ccc2c1 (stereo not drawn) [ATB-346] | 228 µM | 3610 µM | viability at 24 h, up to 100 µM [2]: 70 to 110%; inhibition [3]: Dose-dependent effect; Activity (RAW264.7 [5]): Dose-dependent effect; Activity (RAW264.7 [6]): Active; Activity (RAW264.7 [7]): Active; Activity (RAW264.7 [8]): Dose-dependent effect; fold change (FC) (RAW264.7 [9]): <=2; inhibition (RAW264.7 [13]): Active; viability at 24 h, up to 100 µM [11]: 70 to 110% |
| 9.8 min | CC(C(=O)Oc1ccc(C(N)=S)cc1)c1cccc(C(=O)c2ccccc2)c1 (stereo not drawn) | 1070 µM | 1180 µM |  |

Second part, the molecule before the results:

| Compound | half-life at 40 µM [1] | IC50 (HepG2) | IC50 (L02) | also measured |
| --- | --- | --- | --- | --- |
| NC(=S)c1ccc(OC(=O)/C=C/c2ccccc2)cc1 | 4.4 min | 410 µM | > 800 µM |  |
| O=C(/C=C/c1ccccc1)Oc1ccc(-c2cc(=S)ss2)cc1 | 1.9 min | 1080 µM | 536 µM |  |
| NC(=S)c1ccc(OC(=O)c2ccccc2Cl)cc1 | 7.1 min | 1060 µM | 1090 µM |  |
| CC(C)Cc1ccc(C(C)C(=O)Oc2ccc(-c3cc(=S)ss3)cc2)cc1 (stereo not drawn) | 1.4 min | 923 µM | 889 µM | viability at 24 h, up to 100 µM [2]: 70 to 110%; inhibition [3]: Dose-dependent effect; Activity (RAW264.7 [4]): 5 - 20%; Activity (RAW264.7 [5]): Dose-dependent effect; Activity (RAW264.7 [6]): Active; Activity (RAW264.7 [7]): Active; Activity (RAW264.7 [8]): Dose-dependent effect; fold change (FC) (RAW264.7 [9]): >3; inhibition at 100 µM (RAW264.7 [10]): 60%; viability at 24 h, up to 100 µM [11]: 70 to 110% |
| O=C(CCCCC1CCSS1)Oc1ccc2ccc(=O)oc2c1 (stereo not drawn) |  | 917 µM | 2540 µM | half-life at 40 µM [12]: 4.6 min |
| CC(C(=O)Oc1ccc(-c2cc(=S)ss2)cc1)c1cccc(C(=O)c2ccccc2)c1 (stereo not drawn) | 3.4 min | 1280 µM | 544 µM |  |
| NC(=S)c1ccccc1 | 0.9 min |  |  |  |
| CC1=C(CC(=O)Oc2ccc(C(N)=S)cc2)c2cc(F)ccc2/C1=C\c1ccc([S+](C)[O-])cc1 (stereo not drawn) | 3.1 min | 1080 µM | 1480 µM |  |
| Oc1ccc(-c2cc(=S)ss2)cc1 | 3.9 min |  |  |  |
| O=C(O)CCCCC1CCSS1 (stereo not drawn) [LIPOIC ACID, ALPHA] |  |  |  | half-life at 40 µM [12]: 118 min |
| COc1ccc2c(c1)c(CC(=O)Oc1ccc(-c3cc(=S)ss3)cc1)c(C)n2C(=O)c1ccc(Cl)cc1 | 1.8 min | 3290 µM | 337 µM | Activity (Danio rerio [14]): Toxic; Activity (Danio rerio [15]): 2%; Activity (RAW264.7 [16]): Non-Toxic; inhibition [3]: Dose-dependent effect; Activity (RAW264.7 [4]): 5 - 20%; Activity (RAW264.7 [5]): Dose-dependent effect; Activity (RAW264.7 [6]): Active; Activity (RAW264.7 [7]): Active; Activity (RAW264.7 [8]): Dose-dependent effect; fold change (FC) (RAW264.7 [9]): <=2; inhibition (RAW264.7 [13]): Active; Activity (RAW264.7 [17]): Non-Toxic |
